Source: ChEMBL document CHEMBL4680297, “Design, synthesis, and evaluation of substrate - analogue inhibitors of Trypanosoma cruzi ribose 5-phosphate isomerase type B” (Bioorg Med Chem Lett, 2021)
Activity calls are given as the source filed them. The calls are words filed in the database; no cut-off is given here.

Assays:
Trypanosoma cruzi [1] = assay: Trypanocidal activity against Trypanosoma cruzi trypomastigotes expressing beta galactosidase infected in NIH/3T3 cells assessed as parasite growth inhibition by reporter assay; assay type: functional, organism-based; conditions: NIH3T3
Procedure, shortened: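 Tulahuen strain expressing β-galactosidase. Trypomastigotes added to NIH-3T3 fibroblasts together with compound, up to 50 μM, covering infection and intracellular amastigote growth. β-Galactosidase activity taken as parasite viability. IC50 from dose-response fits, in triplicate. Amphotericin B positive control.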

Trypanosoma cruzi [2] = assay: Inhibition of Trypanosoma cruzi Ribose 5-phosphate isomerase type B assessed as residual activity at 0.2 mM using ribose 5-phosphate as substrate relative to control
Procedure, shortened: (§1)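 TcRPI-B activity on R5P, measured by coupled enzyme assay (TcRPE-1 first coupling enzyme), with compound at 0.2, 0.5, 1.0 or 2.0 mM, as % of control activity. Mean of three independent determinations ± SEM.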

Trypanosoma cruzi [3] = assay: Inhibition of Trypanosoma cruzi Ribose 5-phosphate isomerase type B assessed as residual activity at 0.5 mM using ribose 5-phosphate as substrate relative to control; procedure, shortened: as §1
Trypanosoma cruzi [4] = assay: Inhibition of Trypanosoma cruzi Ribose 5-phosphate isomerase type B assessed as residual activity at 1 mM using ribose 5-phosphate as substrate relative to control; procedure, shortened: as §1
Trypanosoma cruzi [5] = assay: Inhibition of Trypanosoma cruzi Ribose 5-phosphate isomerase type B assessed as residual activity at 2 mM using ribose 5-phosphate as substrate relative to control; procedure, shortened: as §1
Trypanosoma cruzi [6] = assay: Inhibition of Trypanosoma cruzi RPE1 assessed as residual activity at 0.2 mM relative to control
Procedure, shortened: (§2)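 TcRPE-1 (first enzyme of the coupled RPI assay) activity measured with compound at 0.2, 0.5, 1.0 or 2.0 mM, as % of uninhibited activity. Mean of three independent determinations ± SEM.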

Trypanosoma cruzi [7] = assay: Inhibition of Trypanosoma cruzi RPE1 assessed as residual activity at 0.5 mM relative to control; procedure, shortened: as §2
Trypanosoma cruzi [8] = assay: Inhibition of Trypanosoma cruzi RPE1 assessed as residual activity at 1 mM relative to control; procedure, shortened: as §2
Trypanosoma cruzi [9] = assay: Inhibition of Trypanosoma cruzi RPE1 assessed as residual activity at 2 mM relative to control; procedure, shortened: as §2
NIH3T3 = assay: Cytotoxicity against mouse NIH/3T3 cells; assay type: cell-based
Trypanosoma cruzi [10] = assay: Trypanocidal activity against Trypanosoma cruzi trypomastigotes expressing beta galactosidase infected in NIH/3T3 cells assessed as parasite growth inhibition at up to 50 uM by reporter assay; conditions: dose microM <=50
[11] = Competitive inhibition of recombinant poly-His-tagged Trypanosoma cruzi Ribose 5-phosphate isomerase type B expressed in Escherichia coli BL21 codon plus (DE3) using ribose 5-phosphate as substrate
Procedure, shortened: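 Coupled spectrophotometric RPI assay, with T. cruzi ribulose 5-phosphate epimerase (TcRPE-1) as the first coupling enzyme. Inhibitor was tested at 0, 10, 20, 40, 60 and 80 μM, each at R5P 0.4, 0.8 and 2 mM. Ki came from Dixon plots (1/V vs [inhibitor]), as the X-axis intersection of the three lines. Inhibition type was assigned from [R5P]/V vs [inhibitor] plots (Cornish-Bowden). Mean of four independent experiments.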

[12] = Inhibition of Trypanosoma cruzi Ribose 5-phosphate isomerase type B expressed in Escherichia coli BL21 codon plus (DE3) using ribose 5-phosphate as substrate
[13] = Competitive inhibition of Trypanosoma cruzi Ribose 5-phosphate isomerase type B using varying levels of ribose 5-phosphate as substrate by Dixon plot analysis
Procedure, shortened: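 Coupled assay with TcRPE-1 as first coupling enzyme. Inhibitor at 0, 10, 20, 40, 60 and 80 μM, R5P at 0.4, 0.8 and 2 mM. Ki taken from the x-axis intersection of Dixon plots (1/V vs [inhibitor]). Inhibition type assigned from parallel [R5P]/V vs [inhibitor] lines (Cornish-Bowden). Mean of four independent experiments.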

Trypanosoma cruzi [14] = assay: Binding affinity to Trypanosoma cruzi Ribose 5-phosphate isomerase type B assessed as covalent bond formation between compound and protein Cys69 residue by trypsin digestion based LC-MS/MS analysis
Procedure, shortened: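 TcRPI-B incubated intact with inhibitor for 30 min, then digested with trypsin to map cysteine modification.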

| SMILES | IC50 (Trypanosoma cruzi [1]) | Activity (Trypanosoma cruzi [2]) | Activity (Trypanosoma cruzi [3]) | Activity (Trypanosoma cruzi [4]) | Activity (Trypanosoma cruzi [5]) | Activity (Trypanosoma cruzi [6]) | Activity (Trypanosoma cruzi [7]) | Activity (Trypanosoma cruzi [8]) | Activity (Trypanosoma cruzi [9]) | Activity (NIH3T3) | Activity (Trypanosoma cruzi [10]) | Ki [11] | Ki [12] | Ki [13] | Activity (Trypanosoma cruzi [14]) |
| --- | --- | --- | --- | --- | --- | --- | --- | --- | --- | --- | --- | --- | --- | --- | --- |
| C[C@@H]1[C@H](O)[C@@H](C)/C=C/C=C/C=C/C=C/C=C/C=C/C=C/[C@H](O[C@@H]2O[C@H](C)[C@@H](O)[C@H](N)[C@@H]2O)C[C@@H]2O[C@](O)(C[C@@H](O)C[C@@H](O)[C@H](O)CC[C@@H](O)C[C@@H](O)CC(=O)O[C@H]1C)C[C@H](O)[C@H]2C(=O)O [AMPHOTERICIN B] | 0.23 µM |  |  |  |  |  |  |  |  |  |  |  |  |  |  |
| O=C(Cc1ccccc1)NCCOP(=O)(O)O |  | 98.1% | 97.4% | 95.3% | 89.2% | 100% | 91.9% | 87.4% | 85.9% | Non-Toxic | inactive |  |  |  |  |
| O=C(CBr)NCCOP(=O)(O)O |  | 78.5% | 62.7% | 41.3% | 18.3% | 91.1% | 85.8% | 77.3% | 65.1% | Non-Toxic | inactive |  |  |  |  |
| O=C(NO)[C@H](O)[C@H](O)COP(=O)(O)O |  |  |  |  |  |  |  |  |  |  |  | 1200 µM |  |  |  |
| O=C(CCl)NCCOP(=O)(O)O |  | 107% | 105% | 98.5% | 83.7% | 100% | 103% | 95.5% | 82.6% | Non-Toxic |  |  |  |  |  |
| O=C(CF)NCCOP(=O)(O)O |  |  | 2040% |  |  | 111% | 103% | 93.2% | 83.5% | Non-Toxic | inactive |  |  |  |  |
| O=C[C@H](O)[C@H](O)[C@H](O)[C@H](O)COP(=O)(O)O |  |  |  |  |  |  |  |  |  |  |  |  | 15000 µM |  |  |
| O=C(CI)NCCOP(=O)(O)O | 17.4 µM | 25.2% | 7.5% | 1.2% | 0% | 89.5% | 89.5% | 103% | 57.4% | Non-Toxic |  |  |  | 5.5 µM | Active |
